Our source for the Activity values is ChEMBL document CHEMBL1142518, “Potential nicotinic acetylcholine receptor ligands from 2,4-methanoproline derivatives” (J Med Chem, 2008).

Active and inactive are the calls of the source. No cut-off for these calls is given here.

The target in assay [1] is Neuronal acetylcholine receptor; alpha3/beta4 (Homo sapiens) (UniProt P30926+P32297). The assay can be described thus: Binding affinity to human nAChR-alpha-3-beta-4 in HEK293 cells. Format: cell-based. The procedure, abridged: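 Scintillation proximity assay on membranes from HEK-293 cells expressing cloned human α3β4 nAChR. [3H]epibatidine 2 nM, WGA-coated PVT beads 1.5 mg/well, 30 µg membrane protein/well, in 50 mM Tris-HCl, 150 mM NaCl, 5 mM KCl, pH 7.4. Nonspecific binding defined with 10 µM epibatidine. Equilibrated 2-4 h at room temperature, then scintillation counted. IC50 from 4-parameter logistic fit, converted to Ki by Cheng-Prusoff.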

In assay [2] the target is Neuronal acetylcholine receptor; alpha4/beta2 (Homo sapiens) (UniProt P17787+P43681). The assay can be described thus: Binding affinity to human nAChR-alpha-4-beta-2 in HEK293 cells. Format: cell-based. In short, it runs like this: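 Cloned human α4β2 nAChR in HEK-293 cell membranes, tested by SPA radioligand binding. Used [3H]epibatidine 1 nM, WGA-coated PVT beads 1 mg/well and 30 µg membrane protein/well, in Tris-HCl buffer (50 mM, 150 mM NaCl, 5 mM KCl, pH 7.4). Nonspecific binding defined with 10 µM epibatidine. Incubated 2-4 h at room temperature and read by scintillation counting. 4-parameter logistic IC50 converted to Ki by Cheng-Prusoff.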

For `Cc1cc(/C=C/C23CC(CN2)C3)on1`, the result in assay [1] and in assay [2] was inactive.
As for `Clc1ccc(OCC23CC(CN2)C3)cn1`, the outcome in assay [1] and in assay [2] was inactive.
`Cc1cc(C23CC(CN2)C3)on1`: the outcome in assay [1] and in assay [2] was inactive.
Consider `c1ccc(OCC23CC(CN2)C3)cc1`, for which the result in assay [1] and in assay [2] was inactive.
For the compound `c1cncc(OCC23CC(CN2)C3)c1`, the result in assay [1] and in assay [2] was inactive.
Take `Cc1cc(CCC23CC(CN2)C3)on1`: the result in assay [1] and in assay [2] was inactive.
